Only some compounds are listed: those with a hit (about 3.9% of all), similar ones and a draw of the others.
TAAR1 ag: agonists of human TAAR1. Q96RJ0. CHO RD-HGA16 TAAR1, Fluo-8 calcium fluorescence; vehicle wells 0%, saturating PEA agonist 100%. activation, % at 3 µM. 360,000 tested, 0.99% active. AID 624467;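 active = activation above the mean activation of all test compounds in the run plus 3 SD, cut at about 38% in these data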
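System: CHO RD-HGA16 cells carrying human TAAR1 plus Gα16; Incubation: 17-24 h seeding, 75 min 37 °C dye, 30 min RT; Measured by: Fluo-8 fluorescence, 5 s baseline then 140 s kinetic read; Control set: DMSO and PEA EC100; Replication: single well for each compound.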
TAAR1 antagonist: human TAAR1 antagonism; AID 624466; CHO RD-HGA16 TAAR1, Fluo-8 calcium fluorescence, antagonist; Q96RJ0; inhibition, % at 3 µM; 360,000 tested, 1.5% active;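 active = inhibition above a per-plate cutoff, the mean inhibition of test compounds on that plate plus 3 SD, cut at about 49% in these data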;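 also: 0% = DMSO plus EC80 beta-PEA response and 100% = DMSO alone without agonist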
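Test system: hTAAR1-expressing CHO RD-HGA16 cells, Gα16-coupled; Probe or stimulus: EC80 β-phenethylamine stimulus; Compound dosing: single nominal final test compound concentration of 3 µM; Timing: 140 s kinetic read after compound, 140 s after agonist; Signal: Fluo-8 calcium-sensitive fluorescence; Measure: % inhibition of agonist calcium response; Controls: DMSO and EC80 PEA controls.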
CHRM1 PAM: human CHRM1 positive allosteric modulation | P11229 | CHO-K1 hM1, Fluo-8 calcium fluorescence, ACh EC20; 0% = ACh EC20, 100% = maximal ACh | activation, % at 3 µM | 360,000 tested, 0.088% active; in the data active = activation above about 19%, passing the limit was not always enough
Target sequence (P11229 whole entry, looked up): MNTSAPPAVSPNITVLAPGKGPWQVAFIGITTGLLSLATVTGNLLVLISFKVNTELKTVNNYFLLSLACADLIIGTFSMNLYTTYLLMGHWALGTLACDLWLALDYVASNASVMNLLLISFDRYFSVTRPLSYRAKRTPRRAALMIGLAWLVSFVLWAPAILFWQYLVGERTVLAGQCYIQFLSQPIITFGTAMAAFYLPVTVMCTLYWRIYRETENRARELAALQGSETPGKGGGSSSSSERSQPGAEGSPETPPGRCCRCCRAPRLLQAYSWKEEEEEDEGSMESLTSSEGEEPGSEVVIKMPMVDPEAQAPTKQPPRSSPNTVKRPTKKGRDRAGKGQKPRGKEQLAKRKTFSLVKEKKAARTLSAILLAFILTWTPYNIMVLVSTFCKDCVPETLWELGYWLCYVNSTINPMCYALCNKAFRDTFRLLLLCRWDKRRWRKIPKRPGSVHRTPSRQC
CHRM1 agonist: activates human CHRM1 receptor; P11229; CHO-K1 hM1, Fluo-8 calcium fluorescence, agonist mode; 0% DMSO, 100% acetylcholine EC100; activation, % at 3 µM; 360,000 tested, 0.33% active;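 active = activation above the run's mean compound activation plus 3 SD, cut at about 16% in these data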;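 also: peak over basal fluorescence ratio within a 140 s kinetic read after compound addition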
CHRM1 antagonist: antagonists of human M1 muscarinic receptor; 360,000 tested, 1.3% active; P11229; inhibition, % at 3 µM; CHO-K1 hM1, Fluo-8 calcium fluorescence, ACh EC80 antagonist;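 active = percent inhibition above its own plate's cutoff, namely the mean of that plate's compound wells plus 3 SD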;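 also: peak over basal fluorescence ratio during 140 s after agonist addition; 0% = ACh EC80 plus DMSO and 100% = DMSO alone without agonist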
m5-HT2A agonist: agonists of mouse serotonin 5-HT2A receptor (HTR2A); P35363; AID 624169; activation, % at 7.6 µM; 360,000 tested, 0.66% active; CHO-K1 mHTR2A beta-arrestin complementation, luminescence; percent of 30 µM serotonin response;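 active = activation above a run cutoff, the mean activation of all tested compounds plus 3 SD, cut at about 14% in these data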;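 also: 0% = plate median of compound wells and 100% = 30 µM serotonin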
TAAR1 ag conf: human TAAR1 agonism, confirmed | shares compounds with TAAR1 ag | CHO RD-HGA16 TAAR1, Fluo-8 calcium fluorescence; scaled: DMSO 0%, maximal phenethylamine 100% | activation, % at 3 µM | 2,400 tested, 82% active;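 active = activation above a cutoff set at the run's mean compound activation plus 3 SD, cut at about 39% in these data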
Ga16 ag counter: nonselective agonist in parental cells, TAAR1 agonist counter-screen. shares compounds with TAAR1 ag. CHO-Ga16 parental, Fluo-8 calcium fluorescence; normalized to maximal ATP response, DMSO zero. activation, % at 3 µM. 2,400 tested, 50% active. AID 651787;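 active = activation above the run cutoff, the mean activation over all tested wells plus 3 SD, cut at about 12% in these data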;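 also: 0% = DMSO wells and 100% = maximal ATP response on the peak over basal ratio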
TAAR1 desens: TAAR1 response desensitization, agonist counter-screen | inhibition, % at 3 µM | 2,400 tested, 46% active | CHO RD-HGA16 hTAAR1, Fluo-8 calcium, beta-PEA response inhibition | shares compounds with TAAR1 ag;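 active = inhibition above the run cutoff, the mean inhibition of all test compounds plus 3 SD, cut at about 49% in these data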;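 also: beta-PEA stimulus applied at its EC80; loss of beta-PEA calcium signal after compound pretreatment read as receptor desensitization; 0% = DMSO with beta-PEA at EC80 and 100% = DMSO alone without agonist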
Ga16 nonsel ant: nonselective Ga16 antagonism, counter-screen. 2,400 tested, 39% active. CHO-Ga16 ATP-induced calcium, Fluo-8 fluorescence. AID 651952. inhibition, % at 3 µM. shares compounds with TAAR1 ag;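 active = inhibition above the plate's mean compound inhibition plus 3 SD, computed per plate, cut at about 22% in these data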;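 also: 0% = EC80 ATP with DMSO and 100% = DMSO wells without ATP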
* marks the source's active call; other numbers are inactive results; . = no result shown.

SMILES	TAAR1 ag	TAAR1 antagonist	CHRM1 PAM	CHRM1 agonist	CHRM1 antagonist	m5-HT2A agonist	TAAR1 ag conf	Ga16 ag counter	TAAR1 desens	Ga16 nonsel ant
CNc1nc(NCCOc2ccccc2Cl)c2sccc2n1	72*	72*	-23	4	5	-8	51*	50*	57*	47*
O=C1c2cccc3c(O)ccc(c23)C(=O)N1c1ccc(Cl)cc1	235*	59*	-30	78*	45*	-6	129*	121*	75*	70*
Cc1ccc(Oc2ncccc2C(=O)NCC(=O)O)cc1	12	-28	8	-3	-14	-1	.	.	.	.
Cc1cccc(C(=O)NC(=S)NNC(=O)Cc2ccccc2)c1	119*	64*	-6	15	2	5	121*	89*	74*	45*
CC(=O)Nc1ccc(S(=O)(=O)N(C)CC(=O)N(C)Cc2sccc2C)cc1	4	-7	9	-4	-11	3	.	.	.	.
O=S(=O)(Nc1ccc(-c2nc3cccnc3s2)cc1)c1ccccc1F	3	25	13	-1	-10	1	.	.	.	.
COc1cccc(-c2c(C(=O)N/N=C(\C)c3ccco3)nnn2-c2nonc2N)c1	115*	17	-6	7	18	0	128*	88*	49*	18
Cc1ccc(CCNC(=O)c2coc3nc4ccccc4nc23)cc1	70*	8	4	-4	-4	-7	27	3	16	23*
Cc1c(NCc2cc(Cl)ccc2O)c(=O)n(-c2ccccc2)n1C	50*	26	-1	-3	-1	-4	25	6	24	13
O=C(COC(=O)c1ccc(O)cc1O)NC(=O)Cc1ccccc1	143*	61*	2	33*	4	-1	134*	71*	88*	42*
CN1OC[C@@H]2CN(C(=S)NCCc3ccccc3)[C@H](c3ccc(-n4ccnc4)cc3)C[C@@H]21	47*	-8	2	-7	-6	-3	49*	7	6	10
COc1cc(CN2CCc3ccccc3C2)ccc1O	.	.	7	-6	-6	-6	.	0	.	4
O=C(NCCc1ccccc1)c1ccc([N+](=O)[O-])cc1	56*	32	1	-5	3	-2	97*	5	57*	-4
COc1cc(/C=N/NS(=O)(=O)c2ccc(Br)cc2)ccc1O	3	-25	4	1	-8	-5	.	.	.	.
O=C(N/N=C/c1ccncc1)c1nc2ccccc2c(=O)[nH]1	62*	-40	12	-2	-18	6	2	1	9	9
CC(C)(C)OC(=O)NCc1ccc(NC(=O)c2nc[nH]c2C(=O)NCCCNC(=O)c2[nH]cnc2C(=O)Nc2ccc(CNC(=O)OC(C)(C)C)cc2)cc1	.	.	1	0	14	2	.	.	.	.
CN1C(C(=O)NCCc2cccs2)CC2Cn3c(nc4cc(Cl)c(Cl)cc43)C21 (configuration not stated)	69*	8	1	-2	2	-7	83*	6	47	15
O=C(CC(c1ccccc1)c1ccccc1)Nc1ccc(O)cc1	2	-1	16	-1	-22	2	.	.	.	.
N#Cc1ccc(NC(=O)COC(=O)C2CCC2)cc1	1	5	1	-1	-7	13	.	.	.	.
C/C=C/c1ccc2c(c1)O[C@H](CN(C)CC1CCOCC1)[C@@H](C)CN([C@H](C)CO)S2(=O)=O	2	-10	4	-3	-11	2	.	.	.	.
O=C(NCc1nnnn1-c1ccc(F)c(F)c1)C(=O)c1c[nH]c2ccccc12	25	43	-1	6	0	-6	.	.	.	.
CCOC(=O)c1c(-c2ccccc2)csc1NC(=O)C(C)NCCCN1CCOCC1 (configuration not stated)	11	-12	6	-5	-4	3	.	.	.	.
O=C(Nc1ccc(N2CCOCC2)cc1N1CCOCC1)c1cccc([N+](=O)[O-])c1	0	-12	4	-2	-3	1	.	.	.	.
CN1C(=O)C(C)(C)N(C(=O)c2cccc([N+](=O)[O-])c2)c2ccccc21	-1	6	2	-5	-4	3	.	.	.	.
c1ccc2c(c1)CCCC2C1=NCCN1 (configuration not stated)	91*	92*	-3	-5	-14	-4	93*	0	97*	11
SMILES	TAAR1 ag	TAAR1 antagonist	CHRM1 PAM	CHRM1 agonist	CHRM1 antagonist	m5-HT2A agonist	TAAR1 ag conf	Ga16 ag counter	TAAR1 desens	Ga16 nonsel ant
O=C(O)C1C2CCC(C2)C1C(=O)NCCc1ccccc1 (configuration not stated)	.	.	1	-3	-7	13	.	2	.	4
CC1(C)CC(=O)C(=CN2CCN(C(=O)c3ccco3)CC2)C(=O)C1	54*	-6	6	-5	-9	7	63*	0	27	-10
O=C(CCC(=O)c1ccc(F)cc1)OCc1nnc(-c2ccc([N+](=O)[O-])cc2)o1	0	-3	-3	-3	1	2	.	.	.	.
NC(Cc1ccc(F)cc1)c1csc(Nc2nccc(C(F)(F)F)n2)n1 (configuration not stated)	72*	27	-3	8	0	2	86*	54*	56*	55*
CC(=O)Nc1ccc(Sc2ncccc2C(=O)Nc2ccc(OC(F)(F)F)cc2)cn1	139*	104*	-20	66*	64*	3	143*	107*	104*	90*
Cc1nnc(SC(C)C(=O)NC2CCCCC2C)s1 (configuration not stated)	1	-5	0	-3	1	0	.	.	.	.
